According to ChEMBL document CHEMBL1151976, “Bioactive sulfated sesterterpene alkaloids and sesterterpene sulfates from the marine sponge Fasciospongia sp” (J Nat Prod, 2009):
≈ marks a conversion by molar mass, not a printed value. Calls of active or inactive are those of the source. The rule behind the calls is not given here.

Key:
Lu1 [1] = test: Cytotoxicity against human Lu1 cells at 20 ug/ml after 72 hrs by SRB assay; format: functional, cell-based
Procedure, shortened: (§1)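 Single-concentration screen at 20 µg/mL. Cells seeded at 10^6 cells/mL in 96-well plates, sample added in 10% DMSO, incubated 72 h at 37 °C. Viability by sulforhodamine B staining, compared with a 0.5% DMSO-treated control.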

MCF7 [2] = test: Cytotoxicity against human MCF7 cells at 20 ug/ml after 72 hrs by SRB assay; format: functional, cell-based; procedure, shortened: as §1
LNCaP [3] = test: Cytotoxicity against human LNCAP cells at 20 ug/ml after 72 hrs by SRB assay; format: functional, cell-based; procedure, shortened: as §1
Streptomyces [4] = test: Antimicrobial activity against Streptomyces 85E assessed as inhibition of hyphae formation at 2.5 ug/disk after 30 hrs; format: functional
Procedure, shortened: (§2)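 Streptomyces 85E mycelial fragments spread as a lawn on minimal medium ISP 4 agar. Compounds in MeOH loaded onto 7 mm filter disks, air-dried, placed on plates, incubated 30 °C for 30 h. Read-out: clear or bald (hyphae-free) zone diameter around the disk; >9 mm counted active. Surfactin positive control, MeOH negative control; run in duplicate.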

Streptomyces [5] = test: Antimicrobial activity against Streptomyces 85E assessed as inhibition of hyphae formation at 5 ug/disk after 30 hrs; format: functional; settings: for zone of inhibition at 5 µg/disc: read-out: IZ; procedure, shortened: as §2
Streptomyces [6] = test: Antimicrobial activity against Streptomyces 85E assessed as inhibition of hyphae formation at 10 ug/disk after 30 hrs; format: functional; settings: read-out: IZ; procedure, shortened: as §2
Streptomyces [7] = test: Antimicrobial activity against Streptomyces 85E assessed as inhibition of hyphae formation at 20 ug/disk after 30 hrs; format: functional; settings: read-out: IZ; procedure, shortened: as §2
LNCaP [8] = test: Cytotoxicity against human LNCAP cells after 72 hrs by SRB assay; format: functional, cell-based
Procedure, shortened: (§3)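 Cells seeded at 10^6 cells/mL in 96-well plates. Six serial dilutions of sample in 10% DMSO added in triplicate. Incubated 72 h at 37 °C; viability measured by sulforhodamine B staining. IC50 is the concentration giving 50% growth inhibition relative to 0.5% DMSO-treated control, averaged over two independent experiments.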

Lu1 [9] = test: Cytotoxicity against human Lu1 cells after 72 hrs by SRB assay; format: functional, cell-based; settings: Lu1, 72 h; procedure, shortened: as §3
MCF7 [10] = test: Cytotoxicity against human MCF7 cells after 72 hrs by SRB assay; format: functional, cell-based; settings: MCF7, 72 h; procedure, shortened: as §3
HeLa = test: Cytotoxicity against human HeLa cells after 72 hrs by SRB assay; format: functional, cell-based

For `C[C@H]1CC[C@H]2C(=CCCC2(C)C)[C@@]1(C)CCC(CCCC1=CCN(CCc2c[nH]cn2)C1=O)COS(=O)(=O)O` (stereo not given in full) [FASCIOSPONGINE A], the Activity (Lu1 [1]) was “Not toxic”, the Activity (MCF7 [2]) was “Not toxic” and the Activity (LNCaP [3]) was “Not toxic”. For the same compound, the “inhibition zone (IZ)” value (Streptomyces [4]) was “inactive”, the zone of inhibition at 5 µg/disc (Streptomyces [5]) was 14 mm and the zone of inhibition at 10 µg/disc (Streptomyces [6]) was 16 mm. The zone of inhibition at 20 µg/disc (Streptomyces [7]) was 18 mm.

`C[C@H]1CC[C@H]2C(=CCCC2(C)C)[C@@]1(C)CCC(CCCC1=CC(=O)OC1O)COS(=O)(=O)O` (stereo not given in full) was tested, and the Activity (Lu1 [1]) was “Not toxic”, the Activity (MCF7 [2]) was “Not toxic” and the Activity (LNCaP [3]) was “Not toxic”. The “inhibition zone (IZ)” value (Streptomyces [4]) was “inactive”, the “inhibition zone (IZ)” value (Streptomyces [5]) was “inactive” and the zone of inhibition at 10 µg/disc (Streptomyces [6]) was 13 mm. The zone of inhibition at 20 µg/disc (Streptomyces [7]) was 19 mm.

In the case of `C[C@H]1CC[C@H]2C(=CCCC2(C)C)[C@@]1(C)CCC(CCCC1=CCN(CCCCNC(=N)N)C1=O)COS(=O)(=O)O` (stereo not given in full) [FASCIOSPONGINE C], the Activity (Lu1 [1]) is reported as “Not toxic”, the Activity (MCF7 [2]) is reported as “Not toxic” and the Activity (LNCaP [3]) is reported as “Not toxic”. For the same compound, the “inhibition zone (IZ)” value (Streptomyces [4]) was “inactive”, the “inhibition zone (IZ)” value (Streptomyces [5]) was “inactive” and the zone of inhibition at 10 µg/disc (Streptomyces [6]) was 13 mm. The zone of inhibition at 20 µg/disc (Streptomyces [7]) was 14 mm.

For `C[C@H]1CC[C@H]2C(=CCCC2(C)C)[C@@]1(C)CCC(CCCC1=CC(=O)OC1)COS(=O)(=O)O` (stereo not given in full) [HALISULFATE 9], the Activity (Lu1 [1]) was “Not toxic”, the Activity (MCF7 [2]) was “Not toxic” and the Activity (LNCaP [3]) was “Not toxic”. The “inhibition zone (IZ)” value (Streptomyces [4]) was “inactive”, the “inhibition zone (IZ)” value (Streptomyces [5]) was “inactive” and the zone of inhibition at 10 µg/disc (Streptomyces [6]) was 14 mm. For the same compound, the zone of inhibition at 20 µg/disc (Streptomyces [7]) was 16 mm.

`C[C@H]1CC[C@H]2C(=CCCC2(C)C)[C@@]1(C)CCC(CCCC1=CC(=O)N(CCc2c[nH]cn2)C1=O)COS(=O)(=O)O` (stereo not given in full) [19-OXOFASCIOSPONGINE A] showed a zone of inhibition at 2.5 µg/disc (Streptomyces [4]; read-out: IZ) of 14 mm, a zone of inhibition at 5 µg/disc (Streptomyces [5]) of 16 mm and a zone of inhibition at 10 µg/disc (Streptomyces [6]) of 20 mm. The IC50 (LNCaP [8]) was 21.8 µM, the IC50 (Lu1 [9]) was 5 µM and the IC50 (MCF7 [10]) was 13.4 µM. It also gave a zone of inhibition at 20 µg/disc (Streptomyces [7]) of 25 mm.

`C[C@H]1CC[C@H]2C(=CCCC2(C)C)[C@@]1(C)CCC(CCCc1ccoc1)COS(=O)(=O)O` (stereo not given in full) [HALISULFATE 7] was tested, and the Activity (Lu1 [1]) was “Not toxic”, the Activity (MCF7 [2]) was “Not toxic” and the Activity (LNCaP [3]) was “Not toxic”. The “inhibition zone (IZ)” value (Streptomyces [4]) was “inactive”, the IC50 (HeLa) was 16 µg/mL (≈ 35.3 µM) and the “inhibition zone (IZ)” value (Streptomyces [5]) was “inactive”. The zone of inhibition at 10 µg/disc (Streptomyces [6]) was 15 mm and the zone of inhibition at 20 µg/disc (Streptomyces [7]) was 18 mm.

`C[C@H]1CC[C@H]2C(=CCCC2(C)C)[C@@]1(C)CCC(CCCC1=CC(=O)N(CCc2c[nH]cn2)C1)COS(=O)(=O)O` (stereo not given in full) [FASCIOSPONGINE B] was tested, and the Activity (Lu1 [1]) was “Not toxic”, the Activity (MCF7 [2]) was “Not toxic” and the Activity (LNCaP [3]) was “Not toxic”. For the same compound, the “inhibition zone (IZ)” value (Streptomyces [4]) was “inactive”, the zone of inhibition at 5 µg/disc (Streptomyces [5]) was 15 mm and the zone of inhibition at 10 µg/disc (Streptomyces [6]) was 17 mm. For the same compound, the zone of inhibition at 20 µg/disc (Streptomyces [7]) was 19 mm.
